{"data": "Measurements pooled from the literature", "target": "Serine/threonine-protein kinase 32C (STK32C, Homo sapiens, UniProt Q86UX6)", "note": "Lines come from different studies, so protocols differ."}
{"Compound": "Cc1cc(O)c(-c2ccc([C@@H](C)CN(C)C)cc2)c2c1[nH]c(=O)c1sccc12", "assay": "enzyme activity, inhibitor", "setting": "0.1 µM, lysate", "quantity": "inhibition", "value": "-1.49%"}
{"Compound": "C=CC(=O)N1CCC[C@@H](n2nc(-c3ccc(Oc4ccccc4)cc3)c3c(N)ncnc32)C1", "assay": "enzyme activity, inhibitor", "setting": "1 µM", "quantity": "inhibition", "value": "14%"}
{"Compound": "C#Cc1cnc(Nc2ccnc(CO)c2)nc1Nc1ccccc1S(C)(=O)=NC#N (stereo not shown)", "assay": "cell-free assay", "setting": "1 µM", "quantity": "remaining signal", "value": "100%"}
{"Compound": "CC(C)S(=O)(=O)c1ccc2nccc(Nc3ccc4sc(C5CCCC5)nc4c3)c2c1", "assay": "enzyme activity, inhibitor", "setting": "1 µM", "quantity": "activity vs control", "value": "102%"}
{"Compound": "Cc1ccc(NC(=O)c2ccnc(C(F)(F)F)c2)cc1-c1cc(OCCO)nc(N2CCOCC2)c1", "assay": "binding", "setting": "1 µM", "quantity": "remaining binding", "value": "100%"}
{"Compound": "CO[C@@H]1[C@H](N(C)C(=O)c2ccccc2)C[C@H]2O[C@]1(C)n1c3ccccc3c3c4c(c5c6ccccc6n2c5c31)C(=O)NC4", "assay": "enzyme activity, inhibitor", "setting": "1 µM", "quantity": "inhibition", "value": "0%"}
{"Compound": "COc1ccc2oc(-c3ccc4nc(N)oc4c3)c/c(=N\\c3ccccc3NC(=O)CCN)c2c1", "assay": "binding", "setting": "1 µM", "quantity": "remaining binding", "value": "100%"}
{"Compound": "CCCCC(=O)Nc1ccc(-c2ccc3ncn(CCC)c(=O)c3c2)cn1", "assay": "binding, competition with immobilised ligand", "setting": "0.5 µM", "quantity": "remaining binding", "value": "92%"}
{"Compound": "N#Cc1ccc(NC(=O)Nc2ccccc2)cc1", "assay": "cell-free assay, competition with immobilised ligand", "setting": "25 µM", "quantity": "remaining binding", "value": "77%"}
{"Compound": "C[C@H]1CC[C@H](n2c3cnccc3c3cnc(Nc4ccc5c(n4)CCN(C(=O)CO)C5)nc32)CC1", "assay": "cell-free assay", "setting": "1 µM", "quantity": "remaining signal", "value": "100%"}
